PABP FP inh: PABP-poly(A) binding inhibition | P11940 | inhibition, % at 35 µM | AID 2014 | PABP-poly(A) RNA binding, fluorescence polarization | 1% of 290,000 active;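 further: calls also rest on retests at 20 µM and on dose response follow-up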
eIF4H FP inh: inhibitors of RNA binding by human eIF4H; Q15056; eIF4H fluorescence polarization binding assay; inhibition, % at 35 µM; 0.94% of 290,000 active; AID 2012;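 further: calls also rest on retests at 20 µM and on dose response follow-up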
ZTA DNA inh: ZTA (EBV) inhibition in EBNA-1 counter-screen | P03206 | ZTA-DNA binding, fluorescence polarization | inhibition, % at 11 µM | 0.15% of 320,000 active | AID 2234; in the data active means inhibition above about 33%
Target sequence (P03206 whole entry, looked up): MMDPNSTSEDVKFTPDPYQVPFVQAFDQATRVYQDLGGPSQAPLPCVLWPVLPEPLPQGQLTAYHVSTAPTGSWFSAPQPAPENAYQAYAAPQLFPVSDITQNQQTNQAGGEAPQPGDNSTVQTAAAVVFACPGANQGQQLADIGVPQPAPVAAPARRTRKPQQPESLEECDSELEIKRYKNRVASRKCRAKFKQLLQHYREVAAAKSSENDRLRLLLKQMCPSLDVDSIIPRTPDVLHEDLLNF
MLLE-PAM2 inh: inhibitors of microRNA-mediated deadenylation, human PABP1 MLLE binding; GST-MLLE / FITC-PAM2 fluorescence polarization; inhibition, % at 20 µM; 0.36% of 360,000 active; P11940; in the data active means inhibition above about 35%, passing the limit was not always enough
NS3 helicase inh: blocks Hepatitis C virus NS3 helicase unwinding; 0.56% of 290,000 active; NS3 helicase DNA unwinding, Cy5 molecular beacon fluorescence; AID 1800; inhibition, % at 10.9 µM;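 active means inhibition above the mean of all tested compounds plus 3 SD, set per campaign, cut at about 35% in these data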
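System: Hepatitis C virus NS3 helicase domain fragment enzyme | Reagent: Annealed dual-labelled DNA beacon duplex, ATP-started | Compound dosing: 10.9 µM single point, 0.8% DMSO | Incubation: 1 h reaction at 25 °C, ATP-initiated | Technique: Cy5 fluorescence | Evaluation: Percent inhibition from t60/t0 fluorescence ratio | Benchmarks: Low DMSO, high thioflavine S at 110 µM | Replication: Singlicate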
EBNA-1 inhibitor: blocks EBNA-1 binding to DNA; 0.34% of 300,000 active; inhibition, % at 14.8 µM; EBNA-1 DNA binding, fluorescence polarization; in the data active means inhibition above about 28%
Large screens that a line does not name were inactive. Rows were chosen to be rich in hits. Some 2.1% of all compounds tested hit in one or more screens of this group. Unless noted, how the calls were made is not given here.

CCCCNC(=O)c1ccc(Cn2c(=S)[nH]c3c([nH]c4ccc(OC)cc43)c2=O)cc1	none
COC(=O)C(Cc1cnc(Cl)s1)(C(=O)OC)c1ccccc1[N+](=O)[O-]	none
O=C1N=C2SCCN2/C1=C\c1ccccc1Cl	MLLE-PAM2 inh 39
Cc1ccc(C)c(NC(=O)CSc2sc3c(O)cc(=O)[nH]c3c2C#N)c1	none
O=C(/C=C/c1ccc([N+](=O)[O-])cc1)OCC(=O)N1CCOCC1	none (no result: PABP FP inh, eIF4H FP inh, ZTA DNA inh, NS3 helicase inh, EBNA-1 inhibitor)
Cc1ccc(NC(=O)C(=O)NCCc2c[nH]c3ccccc23)cc1C	none
Nc1ncnc(N2CCOCC2)c1N	PABP FP inh active, eIF4H FP inh 87.3
COc1ccc(Cn2c(=S)[nH]c3cc(OC)c(OC)cc3c2=O)cc1	PABP FP inh inconclusive
O=C(CCn1cnnn1)N1CCCC(Nc2ccc(F)c(F)c2)C1 (stereo not given)	none
CC(=O)c1sc(NCc2ccc(C)cc2)nc1C	none
CN1C(=O)/C(=C/c2ccc(-c3ccccc3[N+](=O)[O-])o2)SC1=Nc1ccc(Cl)c(C(=O)O)c1	eIF4H FP inh 78
CCOC(=O)c1ccc(N2C(=O)C3C(/C=C/c4ccccc4)OC4(C(=O)c5ccccc5C4=O)C3C2=O)cc1 (stereo not given)	PABP FP inh active
OC(C#CCN1CCCC1)(c1ccccc1)c1cccc(F)c1 (stereo not given)	none
COc1ccc(-c2ccc(/C=C3/C(=N)N4C(C)=CSC4=NC3=O)o2)c([N+](=O)[O-])c1	PABP FP inh active, eIF4H FP inh 91.0
CC(=O)c1c(N2CCN(C)CC2)nc(=S)n(Cc2ccccc2)c1C	none
CC(=O)Nc1ccc(S(=O)(=O)NC(C(=O)O)C(C)O)cc1 (stereo not given)	none
O=C(Cc1csc(N2CCOCC2)n1)N/N=C/c1ccc(O)c(O)c1O	PABP FP inh 5.3 (no result: ZTA DNA inh, EBNA-1 inhibitor)
CCN(CCNC(=O)c1ccc(C#N)cc1)c1cccc(C)c1	none
Cn1nc(C(C)(C)C)c([N+](=O)[O-])c1C(=O)NC1CCCCC1	none
O=C(O)c1cccc(NC(=S)N/N=C/c2ccccc2OCc2cccc(Br)c2)c1	eIF4H FP inh 53 (no result: ZTA DNA inh, EBNA-1 inhibitor)
Cc1cccc(NC2SC(=O)NC2=O)c1 (stereo not given)	MLLE-PAM2 inh 52
NC(=O)c1cc2c3ccccc3ccn2c1-c1ccccc1	PABP FP inh inconclusive, eIF4H FP inh inconclusive, MLLE-PAM2 inh 46
Cc1ccc2nc3c(cc(C#N)c(=O)n3CC3CCCO3)c(=O)n2c1 (stereo not given)	PABP FP inh 57, eIF4H FP inh 32 (no result: ZTA DNA inh, MLLE-PAM2 inh, EBNA-1 inhibitor)
O=C(NCc1ccccc1)c1ccc2nc(-c3ccco3)c(-c3ccco3)nc2c1	PABP FP inh 83, eIF4H FP inh 108
COC(=O)C1=C(O)/C(=C\c2cc(C)n(-c3ccc(F)cc3)c2C)N=C1C	PABP FP inh active
Cn1c(=O)c2[nH]c(COc3ccccc3)nc2n(C)c1=O	MLLE-PAM2 inh 63.0 (no result: PABP FP inh, eIF4H FP inh, ZTA DNA inh, NS3 helicase inh, EBNA-1 inhibitor)
CCCCNC(=O)c1ccc2nc(-c3ccco3)c(-c3ccco3)nc2c1	PABP FP inh active, eIF4H FP inh 94
C[C@@H]1O[C@@H](OC[C@H]2O[C@@H](Oc3c(-c4ccc(O)c(O)c4)oc4cc(O)cc(O)c4c3=O)[C@H](O)[C@@H](O)[C@@H]2O)[C@H](O)[C@H](O)[C@H]1O	PABP FP inh 19, eIF4H FP inh 61
Cc1cc(=O)[nH]c(SCC(=O)Nc2ccc(C(=O)O)cc2)n1	MLLE-PAM2 inh 47
Cn1cc(/C=N/NC(=O)c2ccc(C#N)cc2F)c2ccccc21	PABP FP inh 69
CC(C(=O)NC1C(=O)N2C(C(=O)O)=C(CSc3nnnn3C)CSC12)n1cc(Cl)cn1 (stereo not given)	MLLE-PAM2 inh 42.8
COc1ccc(N2CCN(c3nc(=S)n(-c4ccccc4)c(C)c3C(C)=O)CC2)cc1	PABP FP inh 58.6, eIF4H FP inh 68.5
COC(=O)C1=C(O)/C(=C/c2cccc(OC)c2O)N=C1C	none
O=C(C1CCN(S(=O)(=O)c2ccc(Cl)cc2)CC1)N1CCC1	none (no result: PABP FP inh, eIF4H FP inh, NS3 helicase inh)
COc1ccccc1NS(=O)(=O)c1cc(NC(C)=O)ccc1N1CCCCC1	none
Nc1nc(Sc2c([N+](=O)[O-])cc(C(F)(F)F)cc2[N+](=O)[O-])n[nH]1	MLLE-PAM2 inh 39
O=C(NCCCO)c1ccc2nc(-c3ccco3)c(-c3ccco3)nc2c1	none (no result: ZTA DNA inh, EBNA-1 inhibitor)
CCOC(=O)CCCCC(=O)c1[nH]c(=O)[nH]c1CSc1nc(-c2ccccc2)c(C#N)c(=O)[nH]1	MLLE-PAM2 inh 40
Cc1c(Cl)c([N+](=O)[O-])nn1CC(=O)NC(C)c1ccccc1 (stereo not given)	none
S=C(NCCCN1CCOCC1)NCCCN1CCOCC1	MLLE-PAM2 inh 41
Cc1ccc(S(=O)(=O)N2CCC(C(=O)N3CCCCCCC3)CC2)cc1C	none (no result: PABP FP inh, eIF4H FP inh, ZTA DNA inh, NS3 helicase inh, EBNA-1 inhibitor)

Screens deposited in PubChem BioAssay by several laboratories.
